Reference: ChEMBL document CHEMBL3351336, “Synthesis and evaluation of novel triazoles and mannich bases functionalized 1,4-dihydropyridine as angiotensin converting enzyme (ACE) inhibitors” (Bioorg Med Chem, 2014)
Active and inactive are the calls of the source. No cut-off for these calls is given here.

How the values were obtained:
[1] = target: T1, Angiotensin-converting enzyme (Oryctolagus cuniculus) (UniProt P12822); assay: (§1) Inhibition of rabbit lung ACE using hippuryl-histidyl-leucine as substrate assessed as release of hippuric acid incubated for 10 mins prior to substrate addition measured after 30 mins by spectrophotometry
T1 sequence (whole entry): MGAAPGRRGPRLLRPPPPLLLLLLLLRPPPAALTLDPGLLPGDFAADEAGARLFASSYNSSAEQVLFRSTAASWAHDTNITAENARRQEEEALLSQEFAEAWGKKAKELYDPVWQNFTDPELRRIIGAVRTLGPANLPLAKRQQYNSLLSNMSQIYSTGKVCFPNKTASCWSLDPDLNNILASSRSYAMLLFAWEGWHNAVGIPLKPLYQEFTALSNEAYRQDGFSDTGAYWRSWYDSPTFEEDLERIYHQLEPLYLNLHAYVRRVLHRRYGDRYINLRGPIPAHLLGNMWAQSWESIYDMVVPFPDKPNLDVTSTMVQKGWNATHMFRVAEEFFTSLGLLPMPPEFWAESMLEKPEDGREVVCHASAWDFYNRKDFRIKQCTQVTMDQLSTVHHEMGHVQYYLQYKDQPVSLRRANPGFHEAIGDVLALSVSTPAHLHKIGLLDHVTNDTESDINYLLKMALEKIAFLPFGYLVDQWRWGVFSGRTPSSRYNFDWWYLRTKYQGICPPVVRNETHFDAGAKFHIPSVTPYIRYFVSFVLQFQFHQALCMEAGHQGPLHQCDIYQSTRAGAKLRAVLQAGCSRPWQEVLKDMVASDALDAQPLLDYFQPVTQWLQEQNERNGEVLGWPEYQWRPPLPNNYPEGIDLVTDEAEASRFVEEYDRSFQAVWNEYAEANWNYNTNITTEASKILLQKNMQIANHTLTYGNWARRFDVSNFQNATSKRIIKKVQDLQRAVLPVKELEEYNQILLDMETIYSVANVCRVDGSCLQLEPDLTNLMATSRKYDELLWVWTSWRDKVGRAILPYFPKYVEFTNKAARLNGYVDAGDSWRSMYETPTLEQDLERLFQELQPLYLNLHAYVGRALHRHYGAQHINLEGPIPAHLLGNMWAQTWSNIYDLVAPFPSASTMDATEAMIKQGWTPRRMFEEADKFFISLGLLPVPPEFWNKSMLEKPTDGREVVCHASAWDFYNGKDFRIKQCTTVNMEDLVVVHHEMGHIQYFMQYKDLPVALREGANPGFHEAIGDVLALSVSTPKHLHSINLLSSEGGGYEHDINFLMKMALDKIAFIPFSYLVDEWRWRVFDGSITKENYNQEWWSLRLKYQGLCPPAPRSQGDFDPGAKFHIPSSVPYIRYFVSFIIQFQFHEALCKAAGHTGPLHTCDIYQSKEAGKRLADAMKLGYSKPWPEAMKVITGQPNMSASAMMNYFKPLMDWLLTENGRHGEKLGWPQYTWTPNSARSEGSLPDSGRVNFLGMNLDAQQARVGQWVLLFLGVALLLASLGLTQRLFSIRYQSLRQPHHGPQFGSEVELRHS

[2] = target: T2, Angiotensin-converting enzyme (Oryctolagus cuniculus, UniProt P12822); assay: as §1
T2 sequence (P12822 whole entry): T1 sequence (whole entry)

A549 = assay: Cytotoxicity against human A549 cells after 24 hrs by MTT assay; format: cell-based; conditions: A549, 24 h
How it was run: (§2)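 Cells kept in DMEM with 10% heat-inactivated FBS, penicillin, streptomycin and 2 mM L-glutamine at 37 °C, 5% CO2, passaged every 2–3 days. 1 × 10^4 cells/well seeded, grown 24 h, then exposed to compounds (10 µM–1000 µM) beside vehicle control for 24 h. MTT added for 4 h, formazan dissolved in DMSO, absorbance read at 540 nm; survival versus control, EC50 by probit analysis.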

HEK293 = assay: Cytotoxicity against human HEK293 cells after 24 hrs by MTT assay; format: cell-based; conditions: HEK293, 24 h; how it was run: as §2

Row | Compound | inhibition [1] | IC50 [2] [µM] | IC50 (A549) [µM] | IC50 (HEK293) [µM]
1 | CCOC(=O)C1=C(C)NC(C)=C(C(=O)OCC)C1c1cccc(OC)c1OCC#CCN1CCCC1 | inactive |  |  | 
2 | CCOC(=O)C1=C(C)NC(C)=C(C(=O)OCC)C1c1cc(Br)cc(Br)c1OCc1cn(CC(=O)NCc2ccc(OC(F)(F)F)cc2)nn1 | inactive |  |  | 
3 | CCOC(=O)C1=C(C)NC(C)=C(C(=O)OCC)C1c1cccc(OC)c1OCc1cn(CC(=O)Nc2nc3ccc(F)cc3s2)nn1 | Dose-dependent effect | 0.713 | > 1000 | > 1000
4 | CCOC(=O)C1=C(C)NC(C)=C(C(=O)OCC)C1c1cc(Br)ccc1OCC#CCN1CCN(c2ccccn2)CC1 | inactive |  |  | 
5 | COc1cccc2c1C(=O)c1c(O)c3c(c(O)c1C2=O)C[C@@](O)(C(=O)CO)C[C@@H]3O[C@H]1C[C@H](N)[C@H](O)[C@H](C)O1 [DOXORUBICIN] |  |  | 2.6 | 0.69
6 | CCOC(=O)C1=C(C)NC(C)=C(C(=O)OCC)C1c1cc(Br)cc(Br)c1OCC#CCN1CCN(C)CC1 | inactive |  |  | 
7 | CCOC(=O)C1=C(C)NC(C)=C(C(=O)OCC)C1c1cccc(OC)c1OCC#CCN1CCN(c2ccccc2)CC1 | inactive |  |  | 
8 | CCOC(=O)C1=C(C)NC(C)=C(C(=O)OCC)C1c1cccc(OC)c1OCC#CCN1CCC(C(=O)OCC)CC1 | inactive |  |  | 
9 | CCOC(=O)C1=C(C)NC(C)=C(C(=O)OCC)C1c1cccc(OC)c1OCC#CCN1CCOCC1 | inactive |  |  | 
10 | CCOC(=O)C1=C(C)NC(C)=C(C(=O)OCC)C1c1cc(Br)cc(Br)c1OCc1cn(CC(=O)NCCC(=O)O)nn1 | inactive |  |  | 
11 | CCOC(=O)C1=C(C)NC(C)=C(C(=O)OCC)C1c1cc(Br)cc(Br)c1OCc1cn(CC(=O)Nc2ccc(SC(F)(F)F)cc2)nn1 | inactive |  |  | 
12 | CCOC(=O)C1=C(C)NC(C)=C(C(=O)OCC)C1c1cccc(OC)c1OCc1cn(CCC(F)(F)C(F)(F)C(F)(F)C(F)(F)C(F)(F)C(F)(F)C(F)(F)C(F)(F)F)nn1 | Dose-dependent effect | 0.653 | > 1000 | > 1000
13 | CCOC(=O)C1=C(C)NC(C)=C(C(=O)OCC)C1c1cc(Br)cc(Br)c1OCc1cn(CC(=O)NC2CC2)nn1 | inactive |  |  | 
14 | CCOC(=O)C1=C(C)NC(C)=C(C(=O)OCC)C1c1cc(Br)cc(Br)c1OCc1cn(CC(=O)Nc2cccc(C(=O)O)c2)nn1 | inactive |  |  | 
15 | CCOC(=O)C1=C(C)NC(C)=C(C(=O)OCC)C1c1cc(Br)ccc1OCc1cn(CC(=O)NC2CCCCC2)nn1 | inactive |  |  | 
16 | CCOC(=O)C1=C(C)NC(C)=C(C(=O)OCC)C1c1cc(Br)cc(Br)c1OCC#CCN1CCN(c2ccccn2)CC1 | inactive |  |  | 
17 | CCOC(=O)C1=C(C)NC(C)=C(C(=O)OCC)C1c1cc(Br)cc(Br)c1OCC#CCN1CCN(c2ccc(F)cc2)CC1 | inactive |  |  | 
18 | CCOC(=O)C1=C(C)NC(C)=C(C(=O)OCC)C1c1cc(Br)ccc1OCc1cn(CC(=O)Nc2nnc(C(F)(F)F)s2)nn1 | inactive |  |  | 
19 | CCOC(=O)C1=C(C)NC(C)=C(C(=O)OCC)C1c1cccc(OC)c1OCC#CCN1CCN(C)CC1 | inactive |  |  | 
20 | NCCCC[C@H](N[C@@H](CCc1ccccc1)C(=O)O)C(=O)N1CCC[C@H]1C(=O)O [LISINOPRIL ANHYDROUS] |  | 0.281 |  | 
21 | CCOC(=O)C1=C(C)NC(C)=C(C(=O)OCC)C1c1cc(Br)ccc1OCC#CCN1CCOCC1 | inactive |  |  | 
22 | CCOC(=O)C1=C(C)NC(C)=C(C(=O)OCC)C1c1cccc(OC)c1OCc1cn(CC(=O)Nc2nnc(C(F)(F)F)s2)nn1 | Dose-dependent effect | 0.409 | > 1000 | > 1000
23 | CCOC(=O)C1=C(C)NC(C)=C(C(=O)OCC)C1c1cc(Br)cc(Br)c1OCC#CCN1CCN(CCO)CC1 | Dose-dependent effect | 0.928 | > 1000 | > 1000
